Measurements taken from ChEMBL document CHEMBL1151428, “Capability of 11 antipneumococcal antibiotics to select for resistance by multistep and single-step methodologies” (2007).
In brackets after ≈: the same amount, converted by molar mass.

Assays:
Format in all cases: functional
Streptococcus pneumoniae [1] = assay: Antimicrobial activity against drug-resistant Streptococcus pneumoniae isolate 3665 by NCCLS M7-A7 method
Streptococcus pneumoniae [2] = assay: Antimicrobial activity against drug-resistant Streptococcus pneumoniae isolate 1077 after 29 passages with azithromycin measured after 10 antibiotic-free subculture by multi-step resistance selection technique
Method in brief: (§1)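 Mutants selected by daily broth passage in subinhibitory drug in cation-adjusted Mueller-Hinton broth with 5% lysed horse blood. Stability was tested by 10 daily passages on blood agar without antibiotic, then macrodilution MIC.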

Streptococcus pneumoniae [3] = assay: Antimicrobial activity against drug-resistant Streptococcus pneumoniae isolate 37 by NCCLS M7-A7 method
Streptococcus pneumoniae [4] = assay: Antimicrobial activity against drug-resistant Streptococcus pneumoniae isolate 3665 after 26 passages with clarithromycin measured after 10 antibiotic-free subculture by multi-step resistance selection technique
Streptococcus pneumoniae [5] = assay: Antimicrobial activity against drug-resistant Streptococcus pneumoniae isolate 24 by NCCLS M7-A7 method
Streptococcus pneumoniae [6] = assay: Antimicrobial activity against drug-resistant Streptococcus pneumoniae isolate 24 after 14 passages with Telithromycin measured after 10 antibiotic-free subculture by multi-step resistance selection technique; method in brief: as §1
Streptococcus pneumoniae [7] = assay: Antimicrobial activity against drug-resistant Streptococcus pneumoniae isolate 3243 after 33 passages with azithromycin measured after 10 antibiotic-free subculture by multi-step resistance selection technique; method in brief: as §1
Streptococcus pneumoniae [8] = assay: Antimicrobial activity against drug-resistant Streptococcus pneumoniae isolate 3676 after 44 passages with clarithromycin measured after 10 antibiotic-free subculture by multi-step resistance selection technique
Streptococcus pneumoniae [9] = assay: Antimicrobial activity against drug-resistant Streptococcus pneumoniae isolate 24 after 50 passages with moxifloxacin measured after 10 antibiotic-free subculture by multi-step resistance selection technique; method in brief: as §1
Streptococcus pneumoniae [10] = assay: Antimicrobial activity against drug-resistant Streptococcus pneumoniae isolate 1076 by NCCLS M7-A7 method
Streptococcus pneumoniae [11] = assay: Antimicrobial activity against drug-resistant Streptococcus pneumoniae isolate 2527 after 20 passages with azithromycin measured after 10 antibiotic-free subculture by multi-step resistance selection technique; method in brief: as §1
Streptococcus pneumoniae [12] = assay: Antimicrobial activity against drug-resistant Streptococcus pneumoniae isolate 3243 after 29 passages with Telithromycin measured after 10 antibiotic-free subculture by multi-step resistance selection technique; method in brief: as §1
Streptococcus pneumoniae [13] = assay: Antimicrobial activity against drug-resistant Streptococcus pneumoniae isolate 3009 after 19 passages with moxifloxacin measured after 10 antibiotic-free subculture by multi-step resistance selection technique; method in brief: as §1
Streptococcus pneumoniae [14] = assay: Antimicrobial activity against drug-resistant Streptococcus pneumoniae isolate 3665 after 14 passages with Telithromycin measured after 10 antibiotic-free subculture by multi-step resistance selection technique
Streptococcus pneumoniae [15] = assay: Antimicrobial activity against drug-resistant Streptococcus pneumoniae isolate 1635 after 49 passages with clarithromycin measured after 10 antibiotic-free subculture by multi-step resistance selection technique
Streptococcus pneumoniae [16] = assay: Antimicrobial activity against drug-resistant Streptococcus pneumoniae isolate 3274 after 48 passages with Telithromycin measured after 10 antibiotic-free subculture by multi-step resistance selection technique; method in brief: as §1
Streptococcus pneumoniae [17] = assay: Antimicrobial activity against drug-resistant Streptococcus pneumoniae isolate 1076 after 14 passages with Telithromycin measured after 10 antibiotic-free subculture by multi-step resistance selection technique; method in brief: as §1
Streptococcus pneumoniae [18] = assay: Antimicrobial activity against drug-resistant Streptococcus pneumoniae isolate 1635 after 14 passages with azithromycin measured after 10 antibiotic-free subculture by multi-step resistance selection technique; method in brief: as §1
Streptococcus pneumoniae [19] = assay: Antimicrobial activity against drug-resistant Streptococcus pneumoniae isolate 1077 by NCCLS M7-A7 method
Streptococcus pneumoniae [20] = assay: Antimicrobial activity against drug-resistant Streptococcus pneumoniae isolate 37 after 14 passages with Telithromycin measured after 10 antibiotic-free subculture by multi-step resistance selection technique
Streptococcus pneumoniae [21] = assay: Antimicrobial activity against drug-resistant Streptococcus pneumoniae isolate 2527 after 50 passages by multi-step resistance selection technique
Method in brief: (§2)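 Daily serial passage in subinhibitory drug levels in 1 ml cation-adjusted Mueller-Hinton broth with 5% lysed horse blood; fresh broth for tigecycline. Each day, 10 μl were taken from the tube one to two dilutions below the MIC whose turbidity matched the growth control, and used to set the next MIC. […] MIC by macrodilution.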

Streptococcus pneumoniae [22] = assay: Antimicrobial activity against drug-resistant Streptococcus pneumoniae isolate 3243 after 20 passages with moxifloxacin measured after 10 antibiotic-free subculture by multi-step resistance selection technique; method in brief: as §1
Streptococcus pneumoniae [23] = assay: Antimicrobial activity against drug-resistant Streptococcus pneumoniae isolate 1077 after 15 passages with Telithromycin measured after 10 antibiotic-free subculture by multi-step resistance selection technique; method in brief: as §1
Streptococcus pneumoniae [24] = assay: Antimicrobial activity against drug-resistant Streptococcus pneumoniae isolate 3009 after 18 passages with levofloxacin measured after 10 antibiotic-free subculture by multi-step resistance selection technique; method in brief: as §1
Streptococcus pneumoniae [25] = assay: Antimicrobial activity against drug-resistant Streptococcus pneumoniae isolate 1635 after 14 passages with clindamycin measured after 10 antibiotic-free subculture by multi-step resistance selection technique
Streptococcus pneumoniae [26] = assay: Antimicrobial activity against drug-resistant Streptococcus pneumoniae isolate 3009 after 25 passages with clarithromycin measured after 10 antibiotic-free subculture by multi-step resistance selection technique
Streptococcus pneumoniae [27] = assay: Antimicrobial activity against drug-resistant Streptococcus pneumoniae isolate 3413 after 30 passages with Telithromycin measured after 10 antibiotic-free subculture by multi-step resistance selection technique; method in brief: as §1
Streptococcus pneumoniae [28] = assay: Antimicrobial activity against drug-resistant Streptococcus pneumoniae isolate 3009 after 50 passages by multi-step resistance selection technique; method in brief: as §2
Streptococcus pneumoniae [29] = assay: Antimicrobial activity against drug-resistant Streptococcus pneumoniae isolate 3413 by NCCLS M7-A7 method
Streptococcus pneumoniae [30] = assay: Antimicrobial activity against drug-resistant Streptococcus pneumoniae isolate 3676 after 14 passages with Telithromycin measured after 10 antibiotic-free subculture by multi-step resistance selection technique
Streptococcus pneumoniae [31] = assay: Antimicrobial activity against drug-resistant Streptococcus pneumoniae isolate 3009 by NCCLS M7-A7 method

For CC[C@H]1OC(=O)[C@H](C)C(=O)[C@H](C)[C@@H](O[C@@H]2O[C@H](C)C[C@H](N(C)C)[C@H]2O)[C@](C)(OC)C[C@@H](C)C(=O)[C@H](C)[C@H]2N(CCCCn3cnc(-c4cccnc4)c3)C(=O)O[C@]12C [TELITHROMYCIN], the MIC (Streptococcus pneumoniae [1]) was 0.125 µg/mL (≈ 0.154 µM), the MIC (Streptococcus pneumoniae [2]) was 0.125 µg/mL (≈ 0.154 µM) and the MIC (Streptococcus pneumoniae [3]) was 0.25 µg/mL (≈ 0.308 µM). For the same molecule, the MIC (Streptococcus pneumoniae [4]) was 0.06 µg/mL (≈ 0.0739 µM), the MIC (Streptococcus pneumoniae [5]) was 0.25 µg/mL (≈ 0.308 µM) and the MIC (Streptococcus pneumoniae [6]) was 16 µg/mL (≈ 19.7 µM). It also gave an MIC (Streptococcus pneumoniae [7]) of 0.06 µg/mL (≈ 0.0739 µM), an MIC (Streptococcus pneumoniae [8]) of 0.03 µg/mL (≈ 0.0369 µM) and an MIC (Streptococcus pneumoniae [9]) of 0.25 µg/mL (≈ 0.308 µM). It also gave an MIC (Streptococcus pneumoniae [10]) of 0.5 µg/mL (≈ 0.616 µM), an MIC (Streptococcus pneumoniae [11]) of 0.03 µg/mL (≈ 0.0369 µM) and an MIC (Streptococcus pneumoniae [12]) of 0.06 µg/mL (≈ 0.0739 µM). It also gave an MIC (Streptococcus pneumoniae [13]) of 0.008 µg/mL (≈ 0.00985 µM), an MIC (Streptococcus pneumoniae [14]) of 0.25 µg/mL (≈ 0.308 µM) and an MIC (Streptococcus pneumoniae [15]) of 0.016 µg/mL (≈ 0.0197 µM). For the same molecule, the MIC (Streptococcus pneumoniae [16]) was 0.5 µg/mL (≈ 0.616 µM), the MIC (Streptococcus pneumoniae [17]) was over 64 µg/mL and the MIC (Streptococcus pneumoniae [18]) was 0.004 µg/mL (≈ 0.00493 µM). For the same molecule, the MIC (Streptococcus pneumoniae [19]) was 0.004 µg/mL (≈ 0.00493 µM), the MIC (Streptococcus pneumoniae [20]) was 8 µg/mL (≈ 9.85 µM) and the MIC (Streptococcus pneumoniae [21]) was 0.016 µg/mL (≈ 0.0197 µM). The MIC (Streptococcus pneumoniae [22]) was 0.016 µg/mL (≈ 0.0197 µM), the MIC (Streptococcus pneumoniae [23]) was 0.25 µg/mL (≈ 0.308 µM) and the MIC (Streptococcus pneumoniae [24]) was 0.016 µg/mL (≈ 0.0197 µM). The MIC (Streptococcus pneumoniae [25]) was 0.008 µg/mL (≈ 0.00985 µM), the MIC (Streptococcus pneumoniae [26]) was 0.06 µg/mL (≈ 0.0739 µM) and the MIC (Streptococcus pneumoniae [27]) was 0.5 µg/mL (≈ 0.616 µM). For the same molecule, the MIC (Streptococcus pneumoniae [28]) was 0.03 µg/mL (≈ 0.0369 µM), the MIC (Streptococcus pneumoniae [29]) was 0.03 µg/mL (≈ 0.0369 µM) and the MIC (Streptococcus pneumoniae [30]) was 0.06 µg/mL (≈ 0.0739 µM). For the same molecule, the MIC (Streptococcus pneumoniae [31]) was 0.016 µg/mL (≈ 0.0197 µM).
